Data reported in ChEMBL document CHEMBL1142359 (J Med Chem, 2008).
One block for each compound: values may come before it.

Assays:
[1] = biological target: T1, Sodium/glucose cotransporter 2 (Homo sapiens, UniProt P31639); assay: Inhibition of human SGLT2 expressed in CHO cells assessed as inhibition of [14C]AMG accumulation; format: cell-based
T1 sequence (P31639 whole entry): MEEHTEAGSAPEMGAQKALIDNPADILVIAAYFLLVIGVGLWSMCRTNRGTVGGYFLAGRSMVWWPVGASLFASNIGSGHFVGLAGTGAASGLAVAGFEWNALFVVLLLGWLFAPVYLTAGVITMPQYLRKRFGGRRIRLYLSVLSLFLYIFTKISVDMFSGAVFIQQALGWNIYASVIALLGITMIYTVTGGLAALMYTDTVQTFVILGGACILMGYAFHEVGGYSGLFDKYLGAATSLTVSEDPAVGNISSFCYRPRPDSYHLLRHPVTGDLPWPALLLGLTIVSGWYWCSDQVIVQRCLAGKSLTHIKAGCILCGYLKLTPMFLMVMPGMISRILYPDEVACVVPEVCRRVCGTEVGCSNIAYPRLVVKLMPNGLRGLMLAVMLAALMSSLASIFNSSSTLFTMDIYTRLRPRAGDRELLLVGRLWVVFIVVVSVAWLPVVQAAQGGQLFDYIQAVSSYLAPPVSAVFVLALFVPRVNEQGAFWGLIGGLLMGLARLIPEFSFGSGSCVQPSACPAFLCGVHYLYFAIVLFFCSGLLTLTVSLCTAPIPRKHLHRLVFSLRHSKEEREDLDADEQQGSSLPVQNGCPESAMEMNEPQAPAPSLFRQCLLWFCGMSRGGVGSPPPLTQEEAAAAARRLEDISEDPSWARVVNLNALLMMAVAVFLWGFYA
How it was run: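 Radiolabeled α-methyl-D-glucopyranoside accumulation in Chinese hamster ovary cells stably expressing human or rat SGLT2. EC50 is taken as inhibition of that uptake. The assay was run in protein-free buffer, and n is given per value.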

[2] = biological target: T2, Solute carrier family 2, facilitated glucose transporter member 1 (Homo sapiens) (UniProt P11166); conditions: 20 uM
T2 sequence (whole entry): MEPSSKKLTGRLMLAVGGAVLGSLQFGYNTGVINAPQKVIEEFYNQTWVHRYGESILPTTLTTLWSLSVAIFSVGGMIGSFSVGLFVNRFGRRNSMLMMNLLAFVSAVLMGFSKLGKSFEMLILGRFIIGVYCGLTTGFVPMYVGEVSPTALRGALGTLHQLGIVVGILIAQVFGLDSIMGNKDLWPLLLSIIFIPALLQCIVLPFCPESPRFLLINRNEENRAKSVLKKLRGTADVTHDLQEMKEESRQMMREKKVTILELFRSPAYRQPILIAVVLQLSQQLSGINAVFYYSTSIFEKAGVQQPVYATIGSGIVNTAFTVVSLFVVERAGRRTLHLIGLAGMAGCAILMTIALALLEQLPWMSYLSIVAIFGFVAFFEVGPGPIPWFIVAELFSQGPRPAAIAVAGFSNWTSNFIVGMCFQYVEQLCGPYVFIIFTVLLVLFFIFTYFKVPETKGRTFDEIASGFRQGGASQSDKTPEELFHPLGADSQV

[3] = Oral bioavailability in rat; conditions: in vivo
[4] = Elimination half life in intra arterially dosed dog; conditions: in vivo
[5] = biological target: T3, Sodium/glucose cotransporter 2 (Rattus norvegicus, UniProt P53792); assay: Inhibition of rat SGLT2 expressed in CHO cells assessed as inhibition of [14C]AMG accumulation
T3 sequence (P53792 whole entry): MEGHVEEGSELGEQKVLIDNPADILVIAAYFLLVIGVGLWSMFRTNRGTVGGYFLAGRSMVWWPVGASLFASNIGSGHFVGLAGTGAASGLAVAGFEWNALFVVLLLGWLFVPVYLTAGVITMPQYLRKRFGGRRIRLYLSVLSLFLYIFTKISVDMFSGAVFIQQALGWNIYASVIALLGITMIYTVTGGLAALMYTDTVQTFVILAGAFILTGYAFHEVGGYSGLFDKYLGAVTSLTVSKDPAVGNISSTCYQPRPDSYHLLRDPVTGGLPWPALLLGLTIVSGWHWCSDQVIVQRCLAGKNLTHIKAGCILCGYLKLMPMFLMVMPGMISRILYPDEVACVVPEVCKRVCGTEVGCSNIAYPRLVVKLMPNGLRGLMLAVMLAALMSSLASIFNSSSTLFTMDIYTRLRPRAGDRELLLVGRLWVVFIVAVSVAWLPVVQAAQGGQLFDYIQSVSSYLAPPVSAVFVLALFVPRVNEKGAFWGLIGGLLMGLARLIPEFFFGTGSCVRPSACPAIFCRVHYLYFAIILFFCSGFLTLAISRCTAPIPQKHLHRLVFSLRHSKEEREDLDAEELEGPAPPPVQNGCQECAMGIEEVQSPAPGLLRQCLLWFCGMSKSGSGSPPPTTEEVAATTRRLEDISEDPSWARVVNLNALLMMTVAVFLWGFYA

[6] = Volume of distribution at steady state in rat; conditions: in vivo
[7] = Permeability across human Caco-2 cells
[8] = Fraction unbound in rat serum at 10 uM
[9] = Fraction unbound in human serum at 10 uM
[10] = Elimination half life in intra arterially dosed monkey; conditions: rhesus monkey, in vivo
[11] = Clearance in rat at 1 mg/kg, po after 1.7 hrs; conditions: in vivo
in vivo = conditions: rat, po, 1 mg/kg
[12] = biological target: T4, Solute carrier family 2, facilitated glucose transporter member 4 (Homo sapiens) (UniProt P14672); conditions: 20 uM
T4 sequence (whole entry): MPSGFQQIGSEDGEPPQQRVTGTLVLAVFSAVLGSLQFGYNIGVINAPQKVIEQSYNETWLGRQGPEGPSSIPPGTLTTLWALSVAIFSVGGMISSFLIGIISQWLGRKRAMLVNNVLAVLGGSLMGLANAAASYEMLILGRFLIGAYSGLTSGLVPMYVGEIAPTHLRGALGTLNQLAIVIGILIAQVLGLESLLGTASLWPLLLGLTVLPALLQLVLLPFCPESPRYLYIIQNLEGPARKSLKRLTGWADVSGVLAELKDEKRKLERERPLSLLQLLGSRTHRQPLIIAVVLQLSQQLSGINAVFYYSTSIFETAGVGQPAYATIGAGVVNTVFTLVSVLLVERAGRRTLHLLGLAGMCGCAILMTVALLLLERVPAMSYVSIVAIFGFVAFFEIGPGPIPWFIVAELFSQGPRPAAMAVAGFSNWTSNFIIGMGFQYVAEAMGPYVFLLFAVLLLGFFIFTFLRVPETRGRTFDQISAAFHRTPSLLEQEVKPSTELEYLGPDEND

[13] = Elimination half life in intra arterially dosed rat; conditions: in vivo

EC50 [1]: 9.2 nM
Structure (SMILES): COc1ccc(Cc2ccccc2O[C@@H]2O[C@H](CO)[C@@H](O)[C@H](O)[C@H]2O)cc1 [SERGLIFLOZIN A]

EC50 [1]: 6.6 nM
Structure (SMILES): Cc1cc(O)c(C(=O)CCc2ccc3occc3c2)c(O[C@@H]2O[C@H](CO)[C@@H](O)[C@H](O)[C@H]2O)c1

inhibition [2]: 8%
bioavailability [3]: 84%
half-life [4]: 7.4 h
EC50 [5]: 3 nM
Vd [6]: 1.6 L/kg
Papp [7]: > 15 ×10⁻⁶ cm/s
fraction unbound at 10 µM [8]: 0.03
fraction unbound at 10 µM [9]: 0.04
half-life [10]: 3 h
CL/F at 1.7 h [11]: 4.8 mL/min/kg
Cmax at 1.7 h (in vivo): 600 ng/mL
inhibition [12]: 8%
half-life [13]: 4.6 h
Structure (SMILES): CCOc1ccc(Cc2cc([C@@H]3O[C@H](CO)[C@@H](O)[C@H](O)[C@H]3O)ccc2Cl)cc1 [DAPAGLIFLOZIN]

EC50 [1]: 1300 nM
Structure (SMILES): CCNC(=O)c1c(O)c(Cc2ccc(OC)cc2)cc([C@@H]2O[C@H](CO)[C@@H](O)[C@H](O)[C@H]2O)c1O
